Data set [1] addresses T1, Neuronal acetylcholine receptor; alpha4/beta2 (Homo sapiens) (UniProt P17787+P43681). Description: Activity at human alpha4beta2 nAChR assessed as potentiation of nicotine-induced response by fluorescent Ca2+ flux assay. (In general: A change in cytosolic calcium serves as a functional read-out for many receptors and channels.)
Data set [2] deals with T1, Neuronal acetylcholine receptor; alpha4/beta2 (Homo sapiens). Nature of the data set: Activity at human alpha4beta2 nAChR assessed as potentiation of nicotine-induced response by fluorescent Ca2+ flux assay relative to nicotine.
Data set [3] can be described thus: Clearance in Sprague-Dawley rat. In kind it is ADME, organism-based. Particulars: in vivo.
Data set [4] is described as follows: Ratio of drug level in brain to plasma in Sprague-Dawley rat. In kind it is ADME, organism-based. The conditions noted are these: brain and plasma.
In data set [5] the target is Neuronal acetylcholine receptor; alpha3/beta4 (Homo sapiens) (UniProt P30926+P32297). Description: Activity at human alpha3beta4 nAChR expressed in Xenopus oocytes assessed as potentiation of acetylcholine-induced response by patch-clamp electrophysiology. The conditions noted are these: Oocyte. In kind it is cell-based. In general terms: In patch-clamp work, channel activity is measured electrically.

Data set [6] has as its target Neuronal acetylcholine receptor; alpha3/beta2 (Homo sapiens) (UniProt P17787+P32297). Description: Activity at human alpha3beta2 nAChR expressed in Xenopus oocytes assessed as potentiation of acetylcholine-induced response by patch-clamp electrophysiology. In kind it is cell-based. The conditions noted are these: Oocyte.
In data set [7] the test system is LLC-PK1. Description: Efflux ratio of permeability from […] in human MDR1 transfected pig LLC-PK1 cells at 5 uM after 2 hrs. It is filed as ADME, cell-based, Sus scrofa. Particulars: llc-pk1, 2 h. The method, boiled down: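 MDR1-LLC-PK1 cells were seeded at 200,000 cells/well on membrane filters. Transport was run manually on day 5 after plating, in both A-to-B and B-to-A directions, in the presence of 0.1% bovine serum albumin.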

The target in data set [8] is Neuronal acetylcholine receptor; alpha4/beta2 (Rattus norvegicus) (UniProt P09483+P12390). Nature of the data set: Displacement of [3H]cystisine from alpha4beta2 nAChR in rat cerebral cortical membrane at >=30 uM. In kind it is cell membranes. For orientation: Displacement assays read how much labelled ligand stays bound in the presence of the test substance.
Data set [9] can be described thus: Metabolic stability in rat liver microsomes. It is filed as ADME, Microsome. Particulars: read-out: Stability.
Data set [10] can be described thus: Metabolic stability in human liver microsomes. Particulars: read-out: Stability. In kind it is ADME, Microsome.

Calls of active or inactive are those of the source. No cut-off for these calls is given here.

In the case of `CC(C)c1cc(C(C)C)n(C[C@H](OC(=O)NC2CCCCC2)C(C)C)n1`, in data set [1], the EC12 came out at 2.7 µM. Moreover, the Efficacy in [2] was determined as 13%.

Consider `CC(C)c1cc(C(C)C)n(C[C@H](OC(=O)Nc2ccc(Cl)cc2)C(C)C)n1`, for which, in data set [1], the EC12 stood at 0.33 µM. Further, the Efficacy in [2] came to 91%.

`CC[C@H](Cn1ccc(C(F)(F)F)n1)OC(=O)Nc1ccc(F)cc1F`: in data set [1], the EC12 stood at 0.89 µM. Also, the Efficacy in data set [2] was found to be 15%.

As to `CC(C)c1cc(C(C)C)n(CC(OC(=O)Nc2ccsc2)C(C)C)n1` (racemic), the EC12 in [1] worked out at 0.7 µM. The Efficacy in data set [2] stood at 12%.

For `CC[C@H](Cn1nc(C(F)(F)F)cc1C1CCNCC1)OC(=O)Nc1ccc(F)cc1F`, the EC12 in data set [1] was more than 100 µM. For the same compound, the Efficacy in [2] is -3%.

As for `CC[C@H](Cn1nc(C)cc1C)OC(=O)Nc1ccc(F)cc1F`, in data set [1], the EC12 turned out to be 1.18 µM. Also, the Efficacy in data set [2] came to 15%.

Take `CC[C@H](Cn1nc(C(F)(F)F)cc1C1CCCC1)OC(=O)Nc1ccc(F)cc1F`: in data set [1], the EC12 came to 0.57 µM. Further, the clearance in [3] was 70.5 mL/min/kg. For the same compound, the Efficacy in data set [2] is 95%.

On to `CC[C@H](Cn1nc(C(F)(F)F)cc1C1CCCCC1)OC(=O)Nc1ccc(F)cc1F`, for which, in data set [1], the EC12 was 0.38 µM. In addition, the Efficacy in data set [2] came to 88%.

Take `Cc1cccc(NC(=O)O[C@@H](Cn2nc(C(C)C)cc2C(C)C)C(C)C)c1`: the EC12 in [1] is 0.9 µM. Further, the Efficacy in data set [2] worked out at 25%.

Regarding `CC(C)[C@H](Cn1cccn1)OC(=O)Nc1ccc(F)cc1F`, the EC12 in [1] was more than 50 µM. Further, in data set [2], the Efficacy turned out to be 6%.

As to `CC(C)c1cc(C(C)C)n(C[C@@H](C)OC(=O)Nc2ccc(F)cc2F)n1`, the EC12 in data set [1] worked out at 0.7 µM. The Efficacy in [2] was 15%.

Turning to `CC(C)[C@H](Cn1nc(C(F)(F)F)cc1C(F)(F)F)OC(=O)Nc1ccc(F)cc1F`, in data set [1], the EC12 was determined as 3.9 µM. In data set [2], the Efficacy was 16%.

Regarding `CC(C)c1cc(C(C)C)n(C[C@H](NC(=O)Nc2ccc(F)cc2F)C(C)C)n1`, the EC12 in [1] was 0.31 µM; in [5] it was more than 100 µM; in data set [6] it was more than 100 µM. In addition, the Kp in data set [4] stood at 1. This compound also showed a clearance in data set [3] of 50 mL/min/kg. For the same compound, in data set [7], the Ratio was 1.1. For the same compound, the Efficacy in data set [2] was 25%.

Regarding `CC(C)c1cc(C(C)C)n(C[C@H](OC(=O)Nc2ccncc2)C(C)C)n1`, in data set [1], the EC12 was more than 100 µM. In addition, in data set [2], the Efficacy was determined as 7%.

As to `CC(C)c1cc(C(C)C)n(C[C@@H](OC(=O)Nc2ccc(F)cc2F)C(C)C)n1`, in data set [1], the EC12 was more than 50 µM. The Efficacy in data set [2] worked out at 9%.

As to `CC[C@H](Cn1nc(C(C)C)cc1C(C)C)OC(=O)Nc1ccc(F)cc1F`, the EC12 in data set [1] was determined as 0.38 µM. For the same compound, the Efficacy in data set [2] was found to be 83%.

Take `CCCOc1ccc(NC(=O)O[C@@H](Cn2nc(C(C)C)cc2C(C)C)C(C)C)cc1`: the EC12 in data set [1] was found to be 0.33 µM. Further, the Efficacy in data set [2] was 107%.

As for `CC(C)c1cc(C(C)C)n(CC(OC(=O)Nc2ccc(F)cc2F)C(C)(C)C)n1` (racemic), the EC12 in [1] amounted to 3.7 µM. Moreover, in data set [2], the Efficacy was 11%.

Consider `CC[C@H](Cn1nc(C(F)(F)F)cc1C1CC1)OC(=O)Nc1ccc(F)cc1F`, for which the EC12 in data set [1] is 0.7 µM. Moreover, the Efficacy in data set [2] is 54%.

As to `CC(C)c1cc(C(C)C)n([C@@H](C)[C@@H](C)OC(=O)Nc2ccc(F)cc2F)n1` (racemic), the EC12 in [1] was more than 100 µM. For the same compound, the Efficacy in [2] stood at 10%.

In the case of `CC(C)[C@H](Cn1nc(C(F)(F)F)cc1-c1ccccc1)OC(=O)Nc1ccc(F)cc1F`, in data set [1], the EC12 worked out at 2.4 µM. The Efficacy in data set [2] was determined as 10%.

On to `CCc1cc(C(F)(F)F)nn1C[C@H](OC(=O)Nc1ccc(F)cc1F)C(C)C`, for which, in [1], the EC12 was 0.21 µM. Further, the Efficacy in data set [2] was found to be 50%.

On to `COc1ccc(NC(=O)O[C@@H](Cn2nc(C(C)C)cc2C(C)C)C(C)C)cc1`, for which the EC12 in [1] was 0.14 µM. Besides, the Efficacy in data set [2] is 77%.

For the compound `CC(C)c1cc(C(C)C)n(CC(OC(=O)Nc2ccccc2)C(C)C)n1` (racemic), the EC12 in data set [1] came out at 0.38 µM. For the same compound, in data set [2], the Efficacy is 18%.

For `CC[C@H](Cn1nc(C(F)(F)F)cc1C1CCCO1)OC(=O)Nc1ccc(F)cc1F` (some centres not stated), in [1], the EC12 is more than 100 µM. In addition, in [2], the Efficacy came to 3%.

Turning to `CCOc1ccc(NC(=O)O[C@@H](Cn2nc(C(C)C)cc2C(C)C)C(C)C)cc1`, the EC12 in [1] was determined as 0.11 µM. Moreover, in [3], the clearance was 30 mL/min/kg. Also, the outcome in [8] was inactive. Also, the Efficacy in [2] amounted to 100%.

For the compound `CC(C)c1cc(C(C)C)n(C[C@@H](NC(=O)Nc2ccc(F)cc2F)C(C)C)n1`, the EC12 in data set [1] was more than 10 µM. Besides, the Efficacy in data set [2] turned out to be 19%.

Take `CC(C)c1cc(C(C)C)n([C@@H]2CCC[C@H]2OC(=O)Nc2ccc(F)cc2F)n1`: the EC12 in data set [1] came to 0.25 µM. For the same compound, the Efficacy in data set [2] is 73%.

With `CC(C)[C@H](Cn1nccc1C(F)(F)F)OC(=O)Nc1ccc(F)cc1F`, in data set [1], the EC12 was determined as 2.1 µM. Further, in [2], the Efficacy is 30%.

With `Cc1ccc(NC(=O)O[C@@H](Cn2nc(C(C)C)cc2C(C)C)C(C)C)cc1`, the EC12 in data set [1] is 0.13 µM. For the same compound, the Efficacy in [2] came out at 59%.

In the case of `CC(C)c1cc(C(C)C)n(C[C@H](OC(=O)Nc2ccc(Oc3ccccc3)cc2)C(C)C)n1`, the EC12 in data set [1] amounted to 0.34 µM. In [2], the Efficacy turned out to be 89%.

In the case of `CC(C)c1cc(C(C)C)n(C[C@H](OC(=O)Nc2ccc(C(F)(F)F)cc2)C(C)C)n1`, the EC12 in data set [1] worked out at 0.4 µM. For the same compound, the Efficacy in [2] was 106%.

As for `CC(C)c1cc(C(C)C)n([C@H](C)[C@@H](C)OC(=O)Nc2ccc(F)cc2F)n1` (racemic), in data set [1], the EC12 worked out at 1.3 µM. Besides, in [2], the Efficacy was 12%.

For the compound `CC[C@H](Cn1nc(C(F)(F)F)cc1C1=CCCC1)OC(=O)Nc1ccc(F)cc1F`, the EC12 in data set [1] came out at 0.46 µM. In data set [2], the Efficacy came out at 20%.

For the compound `CC(C)c1cc(C(C)C)n(C[C@H](OC(=O)Nc2ccc(F)cc2F)C(C)C)n1`, the EC12 in data set [1] is 0.25 µM; in data set [5], more than 100 µM; in [6] it was more than 100 µM. The Kp in data set [4] came to 1. The compound also showed a clearance in data set [3] of 81.7 mL/min/kg. Also, the Ratio in data set [7] is 1.1. Also, the Efficacy in [2] turned out to be 76%. Further, the microsomal CLint in [9] was more than 399 µL/min/mg; in data set [10], 644 µL/min/mg.

`Cc1ccccc1NC(=O)O[C@@H](Cn1nc(C(C)C)cc1C(C)C)C(C)C`: the EC12 in data set [1] is more than 100 µM. In [2], the Efficacy came out at 9%.

What is called clearance is a measure of how efficiently the substance is removed, as volume per time. A low value points to inefficient removal. For orientation: Kp means the ratio of the level in a tissue or fluid to that in plasma or blood.

The values are drawn from ChEMBL document CHEMBL1152221, “Synthesis and activity of substituted carbamates as potentiators of the alpha4beta2 nicotinic acetylcholine receptor” (Bioorg Med Chem Lett, 2008).
